Experiment [1] addresses T1, Corticotropin-releasing factor receptor 1 (Homo sapiens, UniProt P34998).
T1 sequence (P34998 whole entry): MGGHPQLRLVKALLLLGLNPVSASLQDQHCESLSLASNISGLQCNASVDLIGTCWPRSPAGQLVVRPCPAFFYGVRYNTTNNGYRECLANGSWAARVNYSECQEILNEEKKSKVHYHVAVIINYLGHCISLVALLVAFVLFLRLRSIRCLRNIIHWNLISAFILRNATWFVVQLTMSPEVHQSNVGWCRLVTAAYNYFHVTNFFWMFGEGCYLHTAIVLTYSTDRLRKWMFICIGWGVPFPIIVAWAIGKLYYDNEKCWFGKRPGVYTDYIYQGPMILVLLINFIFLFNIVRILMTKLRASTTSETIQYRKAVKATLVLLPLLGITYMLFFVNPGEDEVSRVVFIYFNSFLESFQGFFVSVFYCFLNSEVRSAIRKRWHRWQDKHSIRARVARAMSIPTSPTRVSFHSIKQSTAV
The experiment in a line: Displacement of [125I]-CRF from human CRF1 receptor expressed in HEK293 cells after 2 hrs by scintillation proximity assay. The class given is cell-based. The method in brief: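 Membranes (5 µg/well) with WGA-coated SPA beads and 0.1 nM [125I]-human/rat CRF. Assay buffer is phosphate-buffered saline with 10 mM MgCl2, 2 mM EGTA, 1.5% BSA and protease inhibitors, pH 7.0. Nonspecific binding defined with 0.4 µM sauvagine. Incubated over 2 h at room temperature and counted after centrifugation. Specific binding expressed as % of total; IC50 from concentration-response curve.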

Experiment [2] concerns the target T1, Corticotropin-releasing factor receptor 1. Briefly: Antagonist activity at human CRF1 receptor expressed in HEK293 cells assessed as inhibition of CRF-stimulated intracellular cAMP accumulation preincubated for 30 mins measured after 30 mins by enzyme immunoassay. The class given is functional, cell-based. In short, it runs like this:
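Cells seeded at 5 × 10^4/well in DMEM with 0.1% FBS and 1 mM IBMX, pre-incubated 30 min, then test compound added for 30 min at 37 °C. Stimulation with 1 nM human/rat CRF for 30 min at 37 °C, followed by cell lysis. cAMP measured by EIA, basal (no CRF) subtracted, expressed as % of total production. IC50 from concentration-response curve.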

Bounds are passed on as bounds.

In turn, `CCN(c1cccc2nc(Oc3c(OC)cc(COC)cc3OC)c(C)cc12)C1CCOCC1` gave a half-inhibitory concentration (IC50) in experiment [1] of 0.323 µM. Same read-out and setting: as for `CCCN(CCC)c1cccc2nc(Nc3c(C)cc(C)cc3C)c(=O)n(C)c12`, the figure is 0.672 µM; as for `CCCC(CCC)Nc1cccc2nc(Nc3c(C)cc(C)cc3C)c(C)nc12`, 0.197 µM. For `CCCN(CCC)c1cccc2nc(Nc3c(C)cc(C)cc3C)c(=O)[nH]c12`, the half-maximal inhibitory concentration (IC50) in experiment [2] is 0.469 µM; in experiment [1] it was 0.1 µM. For `COCc1cc(OC)c(Oc2nc3cccc(NC4CCCCC4)c3cc2C)c(OC)c1`, the half-inhibitory concentration (IC50) in experiment [1] is greater than 1 µM. Still for that read-out and setting: as for `CCCN(CCC)c1cccc2nc(N(C)c3c(C)cc(C)cc3C)c(=O)n(C)c12`, the figure is greater than 1 µM. On the same count and under the same terms, as for `COCc1cc(OC)c(Oc2nc3cccc(N(CC4CCOCC4)CC4CC4)c3cc2C)c(OC)c1`, the figure is 0.762 µM; as for `CCN(CC1CCOCC1)c1cccc2nc(Oc3c(OC)cc(COC)cc3OC)c(C)cc12`, 0.646 µM. Still for that read-out and setting: as for `CCCN(CCC)c1cccc2nc(Oc3c(C)cc(C)cc3C)c(C)cc12`, the figure is 0.079 µM.

Consider `Cc1cc(C)c(Nc2nc3cccc(N(CC4CC4)C4CCOCC4)c3cc2C)c(C)c1`, for which the IC50 came out at 0.255 µM in experiment [2] and 0.09 µM in experiment [1].

As for `CCN(Cc1ccncc1)c1cccc2nc(Oc3c(OC)cc(COC)cc3OC)c(C)cc12`, in experiment [1], the 50% inhibitory concentration (IC50) was greater than 1 µM. Turning to `CCC(CC)Nc1cccc2nc(Oc3c(OC)cc(COC)cc3OC)c(C)cc12`, the IC50 in experiment [1] was greater than 1 µM. For the compound `COCc1cc(OC)c(Oc2nc3cccc(N(CC4CC4)C4CCOCC4)c3cc2C)c(OC)c1`, the IC50 in experiment [1] came to 0.157 µM. `CCCN(CCC)c1cccc2nc(Oc3c(OC)cc(COC)cc3OC)c(C)cc12`: the results for the IC50 in experiment [2] and in experiment [1] were 0.163 µM and 0.138 µM, respectively.

As to `CCCN(CCC)c1cccc2nc(Nc3c(OC)cc(OC)cc3OC)c(C)cc12`, the IC50 in experiment [1] was greater than 1 µM. As to `Cc1cc(C)c(Nc2nc3cccc(N(CC4CC4)CC4CC4)c3cc2C)c(C)c1`, the IC50 in experiment [1] came to 0.075 µM.

For the compound `CCCN(CCC)c1cccc2nc(Nc3c(OC)cc(COC)cc3OC)c(C)cc12`, the IC50 in experiment [1] stood at 0.472 µM.

Turning to `CCN(CC)c1cccc2nc(Oc3c(OC)cc(COC)cc3OC)c(C)cc12`, the IC50 in experiment [2] came to 0.167 µM; in experiment [1], 0.07 µM. Regarding `CCCN(CCC)c1cccc2nc(Nc3c(C)cc(C)cc3C)c(C)nc12`, the values for the IC50 in experiment [2] and in experiment [1] were 0.563 µM and 0.155 µM, respectively. On to `Cc1cc(C)c(Nc2nc3cccc(N(CC4CCOCC4)CC4CC4)c3cc2C)c(C)c1`, for which, in experiment [1], the 50% inhibitory concentration (IC50) worked out at 0.742 µM. With `CCCN(CCC)c1cccc2nc(Nc3c(C)cc(C)cc3C)c(C)cc12`, the IC50 in experiment [2] amounted to 0.372 µM; in experiment [1], 0.088 µM.

Source of the values: ChEMBL document CHEMBL2046315, “Design, synthesis and structure-activity relationships of 5-alkylaminolquinolines as a novel series of CRF1 receptor antagonists” (Bioorg Med Chem Lett, 2012).
